Assay results published in PubChem BioAssay.
Active and inactive are the calls of the source.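 The calls were made as follows, unless noted: active = GFP response above 150% of the DMSO level; inconclusive = fewer than 70 events counted for a yeast strain; inactive = the rest.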

Experiments:
[1] = hit retest on RPL19A-GFP reporter strain – cell-based, S. cerevisiae, flow cytometry, cherry picks, mother/daughter gates, confirmation (AID 2270;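 active = GFP response below 50% of the DMSO control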); conditions: 3 h, at 10 µM, stronger effect = lower value, 100 = same GFP as DMSO wells
[2] = yeast TOR pathway reporter LAP4-GFP change – cell-based, cherry picks, flow cytometry, mother/daughter gates, confirmation (AID 2271;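 active = GFP response above 150% of the DMSO control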;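 also: ratio of sample to DMSO plate mean so 100% equals DMSO level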); conditions: S. cerevisiae LAP4-GFP strain, 3 h, at 10 µM, stronger effect = higher value, 100 means same as DMSO control
Procedure, shortened: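 Test system: GFP-fusion yeast strain / Amount: 0.2 OD600 cells / Buffer or medium: SC medium / Dosing: 10 µM single dose / Incubation: compound exposure 3 h at 30 °C, end-over-end rotation / Detection: HT flow cytometry, GFP fluorescence channel / Evaluation: median GFP fluorescence as percent of plate-mean DMSO wells / Control set: DMSO-only negative wells, rapamycin 400 ng/mL positive wells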

[3] = TOR pathway reporter MEP2-GFP, retest of hits – S. cerevisiae, flow cytometry GFP, cherry picks, confirmation (AID 2272;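 active = GFP response above 150% of the DMSO control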;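 also: ratio of well signal to plate DMSO mean so 100% equals DMSO level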); conditions: S. cerevisiae MEP2-GFP strain, 3 h, at 10 µM, stronger effect = higher value
[4] = yeast AGP1-GFP fluorescence change, single-dose – cell-based, flow cytometry, S. cerevisiae, cherry picks, confirmation (AID 2273);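 also: median GFP channel fluorescence over the whole cell population gate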; conditions: S. cerevisiae AGP1-GFP strain, 3 h, at 10 µM
[5] = TOR pathway CIT2 reporter hit retest – S. cerevisiae, GFP fusion, cherry picks, mother/daughter gates, confirmation (AID 2274); conditions: S. cerevisiae CIT2-GFP strain, flow cytometry, 3 h, at 10 µM, stronger effect = higher value
[6] = measured here: daughter cell gate
[7] = measured here: mother cell gate
[8] = measured here: daughter cell gate response
[9] = measured here: mother cell gate response

SMILES	GFP response vs DMSO [1]	GFP response vs DMSO [1, 6]	GFP response vs DMSO [1, 7]	GFP response relative to DMSO [2]	GFP response relative to DMSO [2, 8]	GFP response relative to DMSO [2, 9]	GFP response vs DMSO [3]	GFP response, % of DMSO [4]	GFP response, % of DMSO [5]	GFP response, % of DMSO [5, 6]	GFP response, % of DMSO [5, 7]
O=[N+]([O-])c1cc(C(F)(F)F)ccc1Sc1ccccn1	102% (inactive)	101%	101%	97.4% (inactive)	98.7%	98.3%	102% (inactive)	99.2% (inactive)	104% (inactive)	103%	103%
COc1ccc(-c2nnc(NC(=O)c3ccc(S(=O)(=O)N4COCC4(C)C)cc3)o2)cc1	96.5% (inactive)	98.1%	94%	95.3% (inactive)	92.9%	97.4%	103% (inactive)	103% (inactive)	98.6% (inactive)	99.3%	98.2%
CCN(CC)CCCN(C(=O)c1ccc(Br)cc1)c1nc(-c2ccc(OC)cc2)cs1	96.5% (inactive)	97.3%	96.9%	95.3% (inactive)	99%	94.4%	101% (inactive)	97.9% (inactive)	95.8% (inactive)	95.8%	98.2%
Cc1ccc(SC(=O)c2c(C)noc2-c2cc(C)on2)cc1	103% (inactive)	102%	104%	120% (inactive)	120%	121%	126% (inactive)	107% (inactive)	124% (inactive)	124%	121%
CCc1nnc(NC(=O)c2ccc(S(=O)(=O)N(C)Cc3ccccc3)cc2)o1	99% (inactive)	99.5%	98.5%	103% (inactive)	106%	103%	104% (inactive)	103% (inactive)	103% (inactive)	99.7%	105%
Cc1cc(NC(=O)c2cccnc2Cl)ccc1NC(=O)c1cc2ccccc2o1	98% (inactive)	97.1%	94.5%	103% (inactive)	101%	104%	105% (inactive)	98.8% (inactive)	103% (inactive)	97.4%	103%
Cc1c(NC2=C(Cl)C(=O)N(c3ccccc3)C2=O)c(=O)n(-c2ccccc2)n1C	93.5% (inactive)	97.3%	95.2%	97.7% (inactive)	104%	99.5%	99.5% (inactive)	103% (inactive)	104% (inactive)	108%	96.8%
